# In ChEMBL document CHEMBL4680165, “β-Lactams with antiproliferative and antiapoptotic activity in breast and chemoresistant colon cancer cells” (Eur J Med Chem, 2020):
# Activity calls are given as the source filed them. The rule behind the calls is not given here.
# How the values were obtained:
# [1] = Half life of the compound in phosphate buffer at pH 9 by HPLC analysis; assay type: physicochemical
# Outline: (§1)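 Compound stock was 1 mg/mL in mobile phase; 30 µL was diluted into 1 mL phosphate buffer (pH 4, 7.4 or 9) and held at 37 °C. Samples were taken at 0, 5, 30 and 60 min, then hourly to 24 h. Analysis was reverse-phase C18 HPLC with acetonitrile/water mobile phase at 1 mL/min and detection at 254 nm.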
# MCF7 = assay: Antiproliferative activity against human MCF7 cells assessed as reduction in cell viability after 72 hrs by alamar blue assay; assay type: functional, cell-based; conditions: MCF7, 72 h
# Outline: (§2)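 Cells seeded at 5 x 10^3/well (MCF-7) or 1 x 10^4/well (HT-29, HEK-293T) and treated after 24 h with serial dilutions (0.001-100 µM) in 1% v/v ethanol vehicle. Alamar Blue 10% v/v added at 72 h, then 3-5 h at 37 °C in the dark; fluorescence ex 530/em 590 nm. Viability relative to vehicle; IC50 from dose-response curves; mean of three experiments in triplicate.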
# [2] = Selectivity index, ratio of IC50 for human MCF7 cells to IC50 for human HT-29 cells assessed as reduction in cell viability after 72 hrs by alamar blue assay; assay type: functional
# [3] = Half life of the compound in phosphate buffer at pH 4 by HPLC analysis; assay type: physicochemical; outline: as §1
# [4] = Half life of the compound in phosphate buffer at pH 7.4 by HPLC analysis; assay type: physicochemical; outline: as §1
# HT-29 [5] = assay: Antiproliferative activity against human HT-29 cells assessed as reduction in cell viability after 72 hrs by alamar blue assay; assay type: functional, cell-based; conditions: HT-29, 72 h; outline: as §2
# [6] = system: UDP-glucuronosyltransferases (UGTs); assay: Metabolic stability in human liver microsomes assessed as UGT-mediated N-glucuronidation by measuring intrinsic clearance at 3 uM measured up to 45 mins by LC-MS/MS analysis; assay type: ADME; conditions: microsomes, 0.75 h, 3 µM
# Outline: (§3)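 Pooled human liver microsomes (0.5 mg/mL protein final) with alamethicin (25 µg/mg) in 0.1 M phosphate pH 7.4, compound 3 µM final (0.25% DMSO), preincubated 37 °C. Reaction started with UDPGA (1 mM final). Sampled at 0, 5, 15, 30, 45 min into methanol, analysed by LC-MS/MS. Minus-UDPGA control run 45 min. Single incubations; t½ and CLint taken from the elimination rate constant.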
# Bos taurus = organism: Bos taurus; assay: Inhibition of bovine brain tubulin polymerization at 10 uM measured at 30 sec interval for 30 mins in presence of GTP by turbidimetry-based spectrophotometric method
# [7] = system: UDP-glucuronosyltransferases (UGTs); assay: Metabolic stability in human liver microsomes assessed as UGT-mediated N-glucuronidation by measuring half life at 3 uM measured up to 45 mins by LC-MS/MS analysis; assay type: ADME; conditions: microsomes, 0.75 h, 3 µM; outline: as §3
# Tubulin (Homo sapiens) [8] = biological target: T1, Tubulin (Homo sapiens) (UniProt P68371+Q9H4B7+P0DPH7+P68366+Q13509+Q71U36+P04350+Q3ZCM7+P07437+P68363+Q9BQE3+Q6PEY2+Q13885+Q9BVA1+Q9BUF5); assay: Binding affinity to tubulin in human MCF7 cells assessed as inhibition of tubulin-EBI adduct formation preincubated for 2 hrs followed by EBI addition and measured after 1.5 hrs by Western blotting analysis; assay type: cell-based; conditions: time 3.5 hrs
# Outline: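 MCF-7 cells (5 × 10^4/well) were incubated overnight, then given vehicle (0.1% v/v ethanol) or compound at 10 µM for 2 h. Selected wells then received EBI (100 µM) for 1.5 h. Cells were washed in ice-cold PBS, lysed in Laemmli buffer and run on SDS-PAGE. Blots were probed for β-tubulin and the β-tubulin–EBI adduct, with GAPDH as loading control. Three independent experiments.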
# HT-29 [9] = assay: Antiangiogenic activity in human HT29 cells assessed as reduction in VEGF secretion at 5 uM after 24 hrs by ELISA; assay type: functional, cell-based
# Outline: (§4)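 HT-29 cells at 5 x 10^4 per well, cultured 24 h and then exposed to 5 µM compound. Conditioned medium collected on ice and stored at -80 °C. Cytokines and angiogenic, vascular-injury and chemokine factors measured by multiplex panels with overnight supernatant incubation (Angiogenesis Panel 1 and Vascular Injury Panel 2 same day). Medium undiluted except 1:4 for Vascular Injury Panel 2. Secretion normalised to lysate protein by BCA.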
# HT-29 [10] = assay: Antiangiogenic activity in human HT29 cells assessed as reduction in IL-1beta secretion at 5 uM after 24 hrs by ELISA; assay type: functional, cell-based; outline: as §4
# HT-29 [11] = assay: Antiangiogenic activity in human HT29 cells assessed as reduction in IL-1alpha secretion at 5 uM after 24 hrs by ELISA; assay type: functional, cell-based; outline: as §4
# HT-29 [12] = assay: Antiangiogenic activity in human HT-29 cells assessed as increase in IL-1RA secretion at 5 uM after 24 hrs by ELISA; assay type: functional, cell-based; outline: as §4
# Tubulin (Homo sapiens) [13] = biological target: T1, Tubulin (Homo sapiens); assay: Induction of microtubule depolymerization in human MCF7 cells at 1 uM after 16 hrs by immunofluorescence staining based confocal microscopic analysis; assay type: cell-based
SMILES,IC50 (MCF7) [µM],Ratio IC50 [2],IC50 (HT-29 [5]) [µM],further results
COc1ccc([C@H]2[C@H](N)C(=O)N2c2cc(OC)c(OC)c(OC)c2)cc1Cl,0.141,0.84,0.167,half-life [1]: > 24 h; half-life [3]: > 24 h; half-life [4]: > 24 h
COc1ccc(/C=C\c2cc(OC)c(OC)c(OC)c2)cc1O [COMBRETASTATIN A4],0.004,0.001,4.17,CLH [6]: 645 µL/min/mg; inhibition (Bos taurus): Active; t1/2 [7]: 2.71 min; Activity (Tubulin (Homo sapiens) [8]): Active
COc1ccc([C@H]2[C@H](Oc3ccccc3)C(=O)N2c2cc(OC)c(OC)c(OC)c2)cc1Cl,0.43,1.37,0.314,half-life [1]: > 15 h; half-life [3]: > 15 h; half-life [4]: > 15 h
COc1ccc([C@H]2[C@H](c3ccccc3)C(=O)N2c2cc(OC)c(OC)c(OC)c2)cc1O,0.004,0.01,0.43,Activity (HT-29 [9]): inactive; Activity (HT-29 [10]): inactive; Activity (HT-29 [11]): inactive; Activity (HT-29 [12]): Active
CC(=O)O[C@H]1C(=O)[C@@]2(C)[C@H]([C@H](OC(=O)c3ccccc3)[C@]3(O)C[C@H](OC(=O)[C@H](O)[C@@H](NC(=O)c4ccccc4)c4ccccc4)C(C)=C1C3(C)C)[C@]1(OC(C)=O)CO[C@@H]1C[C@@H]2O,,,,Activity (Tubulin (Homo sapiens) [13]): Active
COc1ccc([C@H]2[C@H](O)C(=O)N2c2cc(OC)c(OC)c(OC)c2)cc1Br,0.044,4.89,0.009,inhibition (Bos taurus): Active
COc1ccc([C@H]2[C@H](O)C(=O)N2c2cc(OC)c(OC)c(OC)c2)cc1Cl,0.012,0.67,0.018,inhibition (Bos taurus): Active
COc1ccc([C@H]2[C@H](c3ccccc3)C(=O)N2c2cc(OC)c(OC)c(OC)c2)cc1C,0.462,3.02,0.153,
COc1ccc([C@H]2[C@H](c3ccccc3)C(=O)N2c2cc(OC)c(OC)c(OC)c2)cc1I,0.648,1.83,0.355,half-life [1]: 5 h; half-life [3]: 15 h; half-life [4]: 14 h
COc1ccc([C@H]2[C@H](Cl)C(=O)N2c2cc(OC)c(OC)c(OC)c2)cc1Cl,0.091,0.63,0.144,
C=C(C)[C@@H]1C(=O)N(c2cc(OC)c(OC)c(OC)c2)[C@H]1c1ccc(OC)c(Br)c1,0.284,0.83,0.333,
COc1ccc([C@H]2[C@H](Cl)C(=O)N2c2cc(OC)c(OC)c(OC)c2)cc1I,0.421,2.22,0.19,
COc1ccc([C@H]2[C@H](Oc3ccccc3)C(=O)N2c2cc(OC)c(OC)c(OC)c2)cc1F (relative stereo),0.073,0.47,0.155,
COc1ccc([C@H]2[C@H](c3ccccc3)C(=O)N2c2cc(OC)c(OC)c(OC)c2)cc1Br,0.651,2,0.325,
COc1ccc([C@H]2CC(=O)N2c2cc(OC)c(OC)c(OC)c2)cc1F,0.022,1.47,0.015,Activity (HT-29 [9]): inactive; Activity (HT-29 [10]): inactive; Activity (HT-29 [11]): inactive; Activity (HT-29 [12]): Active
COc1ccc([C@H]2CC(=O)N2c2cc(OC)c(OC)c(OC)c2)cc1I,0.821,3.16,0.26,
COc1ccc([C@H]2[C@H](Oc3ccccc3)C(=O)N2c2cc(OC)c(OC)c(OC)c2)cc1Br,0.818,1.42,0.577,
COc1ccc([C@H]2[C@H](Cl)C(=O)N2c2cc(OC)c(OC)c(OC)c2)cc1Br,0.603,3.12,0.194,
